Assay outcomes: PubChem BioAssay, Sanford-Burnham Center for Chemical Genomics
SENP8 block-1 – inhibitors of human SENP8 protease; purified SENP8, Z-RLRGG-aminoluciferin cleavage, luminescence; inhibition, % at 10 µM; 1.2% of 330,000 active; AID 2540; in the data active = inhibition above about 50%
SENP6 block – inhibitors of human SENP6 protease; 1.8% of 330,000 active; Recombinant SENP6 catalytic domain, aminoluciferin luminescence; inhibition, % at 10 µM; Q9GZR1;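 active = inhibition above about 50% at the single tested dose, limit read from the data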
Target sequence (Q9GZR1 628-1112 limits assumed): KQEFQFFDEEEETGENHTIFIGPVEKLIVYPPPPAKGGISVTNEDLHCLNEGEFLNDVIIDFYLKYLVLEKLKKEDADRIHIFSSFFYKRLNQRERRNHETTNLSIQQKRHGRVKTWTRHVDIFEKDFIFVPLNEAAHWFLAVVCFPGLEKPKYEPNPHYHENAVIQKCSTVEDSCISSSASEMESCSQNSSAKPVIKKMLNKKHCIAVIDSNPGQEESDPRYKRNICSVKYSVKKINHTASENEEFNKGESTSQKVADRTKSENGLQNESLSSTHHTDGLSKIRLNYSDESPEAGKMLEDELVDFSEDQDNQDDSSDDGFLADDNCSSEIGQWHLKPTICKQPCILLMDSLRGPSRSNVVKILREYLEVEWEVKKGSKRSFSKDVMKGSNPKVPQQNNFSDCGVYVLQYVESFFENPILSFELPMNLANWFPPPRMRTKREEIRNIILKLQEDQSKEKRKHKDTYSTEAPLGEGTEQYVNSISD
SENP1 FRET inh – inhibitors of human SENP1 SUMO protease catalytic domain; Q9P0U3; recombinant SENP1 catalytic domain, CyPet-SUMO1-YPet FRET cleavage; inhibition, % at 10 µM; 0.21% of 360,000 active;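 active = inhibition at least 30% at 10 µM, raw YFP signal under a set limit, fluorescence ratio 0.5 to 1.5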
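Test system: human SENP1 catalytic domain; medium: Tris pH 8 buffer plus EDTA, NaCl, BME, BSA, NP40, catalase; incubation: 50 min reaction at room temperature; technique: FRET, CFP and YFP emission; controls: no-enzyme low control and enzyme-plus-DMSO high control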
SENP7 block – SENP7 protease inhibition; Q9BQF6; recombinant SENP7, Z-RLRGG-aminoluciferin luminescence, 40 min; inhibition, % at 5 µM; 1.5% of 330,000 active; AID 434973;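 active = inhibition above about 50% at the single test dose, limit read from the data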
SENP8 block-2 – SENP8 (human) protease inhibition; Q96LD8; recombinant SENP8, Nedd8 substrate fluorescence; inhibition, % at 20 µM; 0.64% of 360,000 active; in the data active = inhibition mostly above about 40%, no sharp cut-off; inactive = mostly below about 27%
SENP1 conf – confirmation of human SENP1 SUMO protease inhibitors. AID 651678. inhibition, % at 10 µM. shares compounds with SENP1 FRET inh. 34% of 520 active. recombinant SENP1, CyPet-SUMO1-YPet FRET cleavage; in the data active = inhibition mostly above about 35%, no sharp cut-off; inactive = mostly below about 32%
SENP1 kinetic – confirmation of human SENP1 SUMO protease inhibitors, kinetic. inhibition, % at 10 µM. AID 651690. shares compounds with SENP1 FRET inh. 26% of 520 active. recombinant SENP1, CyPet-SUMO1-YPet FRET kinetic cleavage; in the data active = inhibition mostly above about 32%, no sharp cut-off; inactive = mostly below about 29%
Hits are given with their value; – = inactive; · = not tested or not shown. The list is not random: actives were taken first. Their share in the collection is about 2.5%.

SMILES	SENP8 block-1	SENP6 block	SENP1 FRET inh	SENP7 block	SENP8 block-2	SENP1 conf	SENP1 kinetic
CC(=O)Nc1ccc(S(=O)(=O)NCCSc2ccccn2)cc1	–	–	–	–	–	·	·
Cc1cccc(C)c1-n1nnnc1-c1nc2cc3ccccc3cc2[nH]c1=O	·	·	62.5	·	–	61.6	44.6
COc1ccccc1Cc1c(-c2cccc(Br)c2)nc2ccc(Cl)cn12	·	·	33	·	–	–	–
CC(NC(=O)c1ccc(NC2=NC3CS(=O)(=O)CC3S2)cc1)c1ccccc1 (centres undefined)	–	–	–	–	–	·	·
N#Cc1cnc(Nc2nc3ccccc3o2)nc1-c1ccccc1	–	–	–	–	–	·	·
O=c1nc2n(c3ncccc13)CCCCC2	–	–	–	–	–	·	·
CSc1nnc(C)c(/C=C/Nc2ccc(F)cc2F)n1	–	–	–	–	–	·	·
CCOC(=O)/C(C#N)=C/C=C1\C=Cc2ccccc2N1CC	–	–	52	–	–	71	39
O=C(Nc1c(-c2ccccc2)[nH][nH]c1=O)c1ccc2ccccc2c1	·	·	–	·	–	·	·
COc1ccc(CC(=O)NNc2ncnc3c2cnn3-c2ccc(C)cc2)cc1OC	–	–	–	–	–	·	·
CSc1cnc2c(=O)n(C)c(=O)[nH]c2n1	–	–	–	–	–	·	·
CC1(C)CC(=O)C2=C(C1)Nc1ccccc1NC2c1ccccc1F (centres undefined)	–	–	36	–	–	–	–
COc1ccc(NC(=O)C2(S(=O)(=O)c3ccc(C)cc3)CC2)cc1OC	–	–	–	–	–	·	·
Nc1cc2c([N+](=O)[O-])cccc2o1	–	–	63	–	–	–	–
COc1ccc(C2SCCN2S(=O)(=O)c2ccc(F)cc2)cc1OC (centres undefined)	–	–	–	–	–	·	·
CN1/C(=C/C=C(C#N)C#N)C=Cc2ccccc21	–	–	97	–	–	–	–
COc1cccc(C2CC(C(F)(F)F)n3nc(C(=O)Nc4c(C)n(C)n(-c5ccccc5)c4=O)cc3N2)c1 (centres undefined)	–	–	27	–	–	–	–
c1ccc(-c2nc(-c3cccs3)[nH]c2-c2ccccc2)cc1	–	–	–	–	–	·	·
Cc1cc(-c2ccccc2)nc(=O)[nH]1	–	–	35	–	–	–	–
CCCN(C(=O)C1=COCCO1)c1c(N)n(Cc2ccccc2)c(=O)[nH]c1=O	–	–	–	–	–	·	·
O=C(Nc1ccc(N2CCCC2)cc1)c1cc(Cl)ccc1Cl	–	–	–	–	–	·	·
COc1cc(S(=O)(=O)Nc2ccc3nc(C)sc3c2)ccc1NC(C)=O	–	–	35.8	–	–	–	–
COc1ccccc1Cc1c(-c2ccc(C)cc2)nc2ccc(Br)cn12	·	·	–	·	–	·	·
CCc1cc2c(N=Nc3c(O)[nH]c4ccccc34)ncnc2s1	–	–	58.7	–	–	–	–
Cc1nc2ccc(NS(=O)(=O)c3ccc(F)cc3F)cc2s1	–	–	57.8	–	–	37.3	–
SMILES	SENP8 block-1	SENP6 block	SENP1 FRET inh	SENP7 block	SENP8 block-2	SENP1 conf	SENP1 kinetic
CC1=C(C(N)=O)S(=O)(=O)c2ccccc21	–	–	47.0	–	–	47.2	–
O=C(Nc1ccc(Cl)cc1)c1ccc2c(c1)S(=O)(=O)c1ccccc1C2=O	–	–	32.6	–	–	–	–
CCOc1cc(/C=C2\SC(=O)N=C2N)ccc1O	–	–	31.0	–	–	61.1	45.6
COCC(=O)N(CCc1ccc(OC)c(OC)c1)Cc1cc2cc(C)ccc2nc1Cl	–	–	–	–	–	·	·
O=C(CCc1nnc(-c2ccccc2)o1)NCC1CCN(C2CCCC2)CC1	–	–	50.2	–	–	–	–
CCCC1NC(=O)c2cccnc2-n2c1nc1cc(C)cc(C)c1c2=O (centres undefined)	·	·	–	·	–	·	·
CC(=O)c1cccc(NC(=O)C(C)N(C)CC(=O)Nc2ccc(Cl)cc2)c1 (centres undefined)	–	–	–	–	–	·	·
